Results: ChEMBL document CHEMBL1131432, “Side chain methyl substitution in the delta-opioid receptor antagonist TIPP has an important effect on the activity profile” (J Med Chem, 1998)
pIC50, pKi: −log10 of the molar value.

How the values were obtained:
Cavia porcellus [1] = species: Cavia porcellus; assay: In vitro agonist activity in electrically stimulated guinea pig ileum.; format: functional
In short: (§1)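 Isolated guinea pig ileum or mouse vas deferens, electrically stimulated; the read-out is inhibition of contractions. A [Leu5]enkephalin log dose–response curve was run on each preparation and test IC50 values were normalised to it. Antagonist Ke was taken from the IC50 ratio with and without a fixed antagonist concentration; in MVD the δ-antagonism was measured against DPDPE.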

Mus musculus [2] = species: Mus musculus; assay: Inhibition of electrically evoked contractions of MVD. In MVD assay, the opioid effect was primarily mediated by delta-receptor; format: functional; in short: as §1
Mu-type opioid receptor = Mu-type opioid receptor (Rattus norvegicus, UniProt P33535); assay: Binding affinity towards Opioid receptor mu 1 on rat forebrain membranes by [3H]sufentanil displacement.; parameters: species or system Membrane
Chain of Mu-type opioid receptor (P33535 whole entry): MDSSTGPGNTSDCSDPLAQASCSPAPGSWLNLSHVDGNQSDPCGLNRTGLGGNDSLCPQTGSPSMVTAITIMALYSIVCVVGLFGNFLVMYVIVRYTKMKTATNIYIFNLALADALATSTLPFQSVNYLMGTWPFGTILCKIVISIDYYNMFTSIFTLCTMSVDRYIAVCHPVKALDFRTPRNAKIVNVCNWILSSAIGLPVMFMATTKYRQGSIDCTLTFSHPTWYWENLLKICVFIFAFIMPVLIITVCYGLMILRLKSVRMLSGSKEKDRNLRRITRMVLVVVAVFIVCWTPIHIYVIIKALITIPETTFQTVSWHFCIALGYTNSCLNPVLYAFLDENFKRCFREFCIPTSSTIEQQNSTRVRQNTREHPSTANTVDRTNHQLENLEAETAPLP

[3] = biological target: Kappa-type opioid receptor (Cavia porcellus, UniProt P41144); assay: Binding affinity towards Opioid receptor kappa 1 on guinea pig cerebellum membranes by [3H]U-69593 displacement.; format: tissue-based, Membrane
Chain of Kappa-type opioid receptor (P41144 whole entry): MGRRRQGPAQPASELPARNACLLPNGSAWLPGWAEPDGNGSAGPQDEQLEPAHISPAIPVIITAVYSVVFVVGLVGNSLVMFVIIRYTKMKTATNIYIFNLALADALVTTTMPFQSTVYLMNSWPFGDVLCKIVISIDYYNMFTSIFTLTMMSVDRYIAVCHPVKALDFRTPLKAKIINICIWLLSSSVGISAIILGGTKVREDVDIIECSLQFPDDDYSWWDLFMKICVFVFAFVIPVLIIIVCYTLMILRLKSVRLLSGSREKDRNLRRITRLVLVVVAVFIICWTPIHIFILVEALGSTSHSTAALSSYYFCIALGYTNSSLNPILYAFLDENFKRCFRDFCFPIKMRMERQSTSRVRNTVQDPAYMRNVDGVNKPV

Mus musculus [4] = species: Mus musculus; assay: Inhibition of electrically evoked contractions of MVD. In MVD assay, the opioid effect are primarily mediated by delta-receptors.; format: functional
In short: (§2)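 Mouse vas deferens preparations, electrically stimulated, with inhibition of evoked contractions as the read-out. Each preparation got a [Leu5]enkephalin log dose-response curve as standard, and test IC50 values were normalized against it. Antagonism was tested against the agonist DPDPE. Ke came from the ratio of agonist IC50 with and without a fixed antagonist concentration.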

Mus musculus [5] = species: Mus musculus; assay: (§3) Inhibition of electrically evoked contractions of MVD in MVD assay, the opioid effect was primarily mediated by delta-receptor; format: functional; in short: as §1
Mus musculus [6] = species: Mus musculus; assay: as §3; format: functional; remark: listed apart in the source
Cavia porcellus [7] = species: Cavia porcellus; assay: In vitro opioid activity tested in bioassay based on inhibition of electrically evoked contractions of the GPI.; format: functional; in short: as §1
Mus musculus [8] = species: Mus musculus; assay: Inhibition of electrically evoked contractions of MVD. In MVD assay, the opioid effect is primarily mediated by delta-receptor; format: functional; in short: as §2
Mus musculus [9] = species: Mus musculus; assay: as §3; format: functional, organism-based; in short: as §1

Row | Compound | pIC50 (Cavia porcellus [1]) | Ke (Mus musculus [2]) [nM] | pKi (Mu-type opioid receptor) | pKi [3] | Ke (Mus musculus [4]) [nM] | Ke (Mus musculus [5]) [nM] | IC25 (Mus musculus [6]) [nM] | IC35 (Cavia porcellus [7]) [nM] | Ke (Mus musculus [8]) [nM] | pIC50 (Mus musculus [9])
1 | N[C@@H](Cc1ccc(O)cc1)C(=O)N1Cc2ccccc2C[C@H]1C(=O)N[C@@H](Cc1ccccc1)C(=O)N[C@@H](Cc1ccccc1)C(=O)O | < 5.00 | 4.8 | < 5.00 | < 5.00 |  |  |  |  |  | 
2 | NC(=O)[C@H](Cc1ccccc1)NC(=O)[C@@H](Cc1ccccc1)NC(=O)[C@@H]1Cc2ccccc2CN1C(=O)[C@@H](N)Cc1ccc(O)cc1 | < 5.00 | 125 | 6.18 |  |  |  |  |  |  | 
3 | C[C@@H](c1ccc(O)cc1)[C@H](N)C(=O)N1Cc2ccccc2C[C@H]1C(=O)N[C@@H](Cc1ccccc1)C(=O)N[C@@H](Cc1ccccc1)C(N)=O | < 5.00 |  | 6.45 | < 5.00 | 102 |  |  |  |  | 
4 | C[C@H](c1ccc(O)cc1)[C@@H](N)C(=O)N1Cc2ccccc2C[C@H]1C(=O)N[C@@H](Cc1ccccc1)C(=O)N[C@@H](Cc1ccccc1)C(N)=O | < 5.00 |  | 5.80 | 5.93 |  | 1020 |  |  |  | 
5 | C[C@@H](c1ccccc1)[C@H](NC(=O)[C@H](Cc1ccccc1)NC(=O)[C@@H]1Cc2ccccc2CN1C(=O)[C@@H](N)Cc1ccc(O)cc1)C(N)=O | 6.20 | 5.36 | 7.33 | 5.89 |  |  |  |  |  | 
6 | C[C@@H](c1ccccc1)[C@H](NC(=O)[C@@H]1Cc2ccccc2CN1C(=O)[C@@H](N)Cc1ccc(O)cc1)C(=O)N[C@@H](Cc1ccccc1)C(N)=O | 5.26 | 18.2 | 6.01 | 5.47 |  |  |  |  |  | 
7 | C[C@H](c1ccccc1)[C@@H](NC(=O)[C@@H]1Cc2ccccc2CN1C(=O)[C@@H](N)Cc1ccc(O)cc1)C(=O)N[C@@H](Cc1ccccc1)C(=O)O | < 5.00 | 0.192 | < 5.00 | < 5.00 |  |  |  |  |  | 
8 | C[C@H](c1ccccc1)[C@H](NC(=O)[C@@H]1Cc2ccccc2CN1C(=O)[C@@H](N)Cc1ccc(O)cc1)C(=O)N[C@@H](Cc1ccccc1)C(N)=O | 5.29 |  | 6.83 | 5.36 |  | 7.24 |  |  |  | 
9 | C[C@H](c1ccc(O)cc1)[C@H](N)C(=O)N1Cc2ccccc2C[C@H]1C(=O)N[C@@H](Cc1ccccc1)C(=O)N[C@@H](Cc1ccccc1)C(N)=O | 5.92 |  | 6.55 | < 5.00 |  |  | 1030 |  |  | 
10 | C[C@@H](c1ccccc1)[C@@H](NC(=O)[C@H](Cc1ccccc1)NC(=O)[C@@H]1Cc2ccccc2CN1C(=O)[C@@H](N)Cc1ccc(O)cc1)C(N)=O | 5.35 |  | < 5.00 | 5.55 |  | 27.7 |  |  |  | 
11 | C[C@H](c1ccccc1)[C@@H](NC(=O)[C@H](Cc1ccccc1)NC(=O)[C@@H]1Cc2ccccc2CN1C(=O)[C@@H](N)Cc1ccc(O)cc1)C(N)=O |  |  | 6.30 | 6.12 |  | 20.5 |  | 1710 |  | 
12 | NC(=O)[C@H](Cc1ccccc1)NC(=O)[C@H](Cc1ccccc1)NC(=O)[C@@H]1Cc2ccccc2CN1C(=O)[C@@H](N)Cc1ccc(O)cc1 |  |  | 6.75 | 6.08 |  |  |  |  | 18 | 
13 | N[C@@H](Cc1ccc(O)cc1)C(=O)N1Cc2ccccc2C[C@H]1C(=O)NC(Cc1ccccc1)C(=O)N[C@@H](Cc1ccccc1)C(=O)O (single isomer, unassigned) |  |  | 5.40 |  |  |  |  |  |  | 
14 | C[C@@H](c1ccccc1)C(NC(=O)[C@@H]1Cc2ccccc2CN1C(=O)[C@@H](N)Cc1ccc(O)cc1)C(=O)N[C@@H](Cc1ccccc1)C(N)=O (single isomer, unassigned) | 6.90 |  | 7.08 | 5.92 |  |  |  |  |  | 
15 | C[C@H](c1ccccc1)C(NC(=O)[C@@H]1Cc2ccccc2CN1C(=O)[C@@H](N)Cc1ccc(O)cc1)C(=O)N[C@@H](Cc1ccccc1)C(N)=O (single isomer, unassigned) | < 5.00 |  | < 5.00 | 6.35 |  | 54.4 |  |  |  | 
16 | C[C@@H](c1ccc(O)cc1)C(N)C(=O)N1Cc2ccccc2C[C@H]1C(=O)N[C@@H](Cc1ccccc1)C(=O)N[C@@H](Cc1ccccc1)C(N)=O (single isomer, unassigned) | < 5.00 |  | < 5.00 | 5.60 |  | 317 |  |  |  | 
17 | C[C@H](c1ccccc1)C(NC(=O)[C@H](Cc1ccccc1)NC(=O)[C@@H]1Cc2ccccc2CN1C(=O)[C@@H](N)Cc1ccc(O)cc1)C(N)=O (single isomer, unassigned) | 5.56 |  | 5.69 | 6.60 |  | 5.37 |  |  |  | 
18 | C[C@H]1c2ccccc2CN(C(=O)C(N)Cc2ccc(O)cc2)[C@H]1C(=O)N[C@@H](Cc1ccccc1)C(=O)N[C@@H](Cc1ccccc1)C(=O)O (single isomer, unassigned) | < 5.00 | 1.61 | < 5.00 | < 5.00 |  |  |  |  |  | 
19 | CC1c2ccccc2CN(C(=O)C(N)Cc2ccc(O)cc2)[C@@H]1C(=O)N[C@@H](Cc1ccccc1)C(=O)N[C@@H](Cc1ccccc1)C(=O)O (single isomer, unassigned) | < 5.00 | 2.09 | < 5.00 | < 5.00 |  |  |  |  |  | 
20 | NC(=O)[C@H](Cc1ccccc1)NC(=O)[C@H](Cc1ccccc1)NC(=O)C1Cc2ccccc2CN1C(=O)[C@@H](N)Cc1ccc(O)cc1 (single isomer, unassigned) | 7.43 |  | 8.14 |  |  |  |  |  |  | 6.34
21 | C[C@@H]1c2ccccc2CN(C(=O)[C@@H](N)Cc2ccc(O)cc2)C1C(=O)N[C@@H](Cc1ccccc1)C(=O)N[C@@H](Cc1ccccc1)C(=O)O (single isomer, unassigned; 15) | < 5.00 |  | < 5.00 | < 5.00 |  | 1560 |  |  |  | 
22 | C[C@@H]1c2ccccc2CN(C(=O)[C@@H](N)Cc2ccc(O)cc2)C1C(=O)N[C@@H](Cc1ccccc1)C(=O)N[C@@H](Cc1ccccc1)C(=O)O (single isomer, unassigned; 16) | < 5.00 |  | < 5.00 | < 5.00 |  | 401 |  |  |  | 
